Results from different studies.
Each line is one published result; the experiments were not run side by side.
Target: Serine/threonine-protein kinase Nek9 (NEK9, Homo sapiens, UniProt Q8TD19)
Sequence (Q8TD19 1-979, as in one of the studies): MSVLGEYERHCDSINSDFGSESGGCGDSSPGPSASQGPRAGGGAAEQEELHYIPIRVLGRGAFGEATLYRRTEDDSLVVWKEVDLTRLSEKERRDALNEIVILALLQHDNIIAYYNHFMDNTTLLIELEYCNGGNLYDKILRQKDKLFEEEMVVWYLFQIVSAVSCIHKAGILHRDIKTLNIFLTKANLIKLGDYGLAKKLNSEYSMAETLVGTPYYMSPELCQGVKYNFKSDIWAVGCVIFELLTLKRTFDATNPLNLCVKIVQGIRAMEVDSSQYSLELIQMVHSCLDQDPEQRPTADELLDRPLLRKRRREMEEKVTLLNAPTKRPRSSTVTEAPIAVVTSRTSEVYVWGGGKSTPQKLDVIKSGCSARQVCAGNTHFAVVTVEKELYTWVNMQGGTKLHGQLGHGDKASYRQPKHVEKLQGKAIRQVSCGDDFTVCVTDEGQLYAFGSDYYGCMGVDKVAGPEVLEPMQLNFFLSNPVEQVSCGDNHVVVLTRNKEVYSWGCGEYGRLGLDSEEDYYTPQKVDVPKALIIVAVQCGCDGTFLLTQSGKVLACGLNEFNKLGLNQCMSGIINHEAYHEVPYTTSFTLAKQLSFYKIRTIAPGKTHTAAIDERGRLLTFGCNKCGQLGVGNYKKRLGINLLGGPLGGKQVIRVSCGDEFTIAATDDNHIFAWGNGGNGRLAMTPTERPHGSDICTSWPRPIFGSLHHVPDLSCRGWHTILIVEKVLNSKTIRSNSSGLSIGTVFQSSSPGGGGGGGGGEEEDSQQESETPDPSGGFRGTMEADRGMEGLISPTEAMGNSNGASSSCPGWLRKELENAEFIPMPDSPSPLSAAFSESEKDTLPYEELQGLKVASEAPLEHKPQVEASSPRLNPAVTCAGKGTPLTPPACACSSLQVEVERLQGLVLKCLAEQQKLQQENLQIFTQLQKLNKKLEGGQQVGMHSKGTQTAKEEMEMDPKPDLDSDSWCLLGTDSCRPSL

SMILES | assay | setting | remaining binding
O=C(NCCCN1CCOCC1)c1ccc(Nc2ncc(Cl)c(-c3ccc(Cl)s3)n2)cc1 | binding, competition with immobilised ligand | 1 µM | 13%
CC1CCCN1c1nccc(-c2cnn3ncccc23)n1 (stereo not shown) | binding | 1 µM | 100%
CN(C)C(=O)Cn1cc(-c2nc([C@@](C)(c3ccc(-c4cnc(N)nc4)cc3)C3CC3)no2)cn1 | cell-free assay, competition with immobilised ligand | 1 µM | 95%
O=C(Nc1c[nH]nc1C(=O)NC1CCNCC1)c1cc(F)cc(F)c1 | binding, competition with immobilised ligand | 1 µM | 100%
C[C@H](c1ccc(F)cc1)N(Cc1cccc(C(=O)O)c1)C(=O)c1cnc2ccccc2c1 | cell-free assay, competition with immobilised ligand | 1 µM | 100%
C=CC(=O)N1CCC(C(=O)NCC(=O)N2CCN(c3nc(-c4cnc(N)nc4C(F)F)nc(N4CCOCC4)n3)CC2)CC1 | binding, competition with immobilised ligand | 1 µM | 100%
CN(CCCC(F)(F)F)c1nccc(-c2cnn3ncccc23)n1 | binding | 1 µM | 100%
Cc1cc(-n2nc(Cc3cc(F)cc(C(F)(F)F)c3)nc2C)ccc1C(N)=O | cell-free assay, competition with immobilised ligand | 1 µM | 100%
c1cncc(-c2cccc(Nc3nccc(NC4CCCCC4)n3)c2)c1 | binding, competition with immobilised ligand | 10 µM | 95%
Cc1cc(NC(=O)c2cccc(S(F)(F)(F)(F)F)c2)cc(-n2ccn3nc(-c4cccnc4)cc23)c1 | cell-free assay, competition with immobilised ligand | 1 µM | 100%
N[C@@H]1CCN(c2nccc(-c3cnn4ncccc34)n2)C1 | binding | 1 µM | 100%
CCN1CCN(Cc2ccc(C(=O)Nc3ccc(C)c(Oc4ccc5c(c4)CC(=O)N5)c3)cc2C(F)(F)F)CC1 | binding, competition with immobilised ligand | 1 µM | 100%
COc1ncc2cc3ccccc3nc2c1C#N | cell-free assay, competition with immobilised ligand | 5 µM | 95%
COc1cnc(Nc2cccc(S(N)(=O)=O)c2)nc1N1CCN(c2ccccc2)CC1 | binding, competition with immobilised ligand | 1 µM | 83%
CC(=O)Nc1c(C(C)=O)c(=O)n(C)c2nc(-c3ccc(Cl)cc3Cl)c(-c3ccc(Cl)cc3)cc12 | cell-free assay, competition with immobilised ligand | 1 µM | 100%
O=C(NCCCN1CCOCC1)c1ccc(Nc2nccc(-c3cc4ccccc4s3)n2)cc1 | binding, competition with immobilised ligand | 1 µM | 73%
CN(C)c1ncc(F)c(-c2cnn3ncccc23)n1 | binding | 1 µM | 100%
Cc1c(C(=O)O)cc(-c2ccc(C3CCNCC3)cc2)c2ccc(-c3ccc(C(F)(F)F)cc3)cc12 | binding, competition with immobilised ligand | 1 µM | 100%
c1cnn2ncc(-c3ccnc(N4CCC45COC5)n3)c2c1 | binding | 1 µM | 82%
O=C(c1ccc(Nc2ncc(Cl)c(-c3ccc(Cl)s3)n2)cc1)N1CCC(N2CCCC2)CC1 | binding, competition with immobilised ligand | 1 µM | 23%
COc1ccc2cc(OCC3(C(=O)O)CN(C(=O)c4ccc(F)cc4)C3)ccc2c1 | cell-free assay, competition with immobilised ligand | 1 µM | 100%
C[C@H]1CCN(c2nccc(-c3cnn4ncccc34)n2)C1 | binding | 1 µM | 100%
